Laboratory results: PubChem BioAssay
Unmarked numbers belong to inactive results. Results filed as inconclusive are left out. The source made the active and inactive calls.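 Rule for the calls, unless noted: active = growth inhibition above 25% in both replicates, a cutoff set 3 SD above the mean; inconclusive = above 25% in only one replicate; inactive = the rest.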

Tests used:
[1] = S. cerevisiae growth inhibition in permissive medium (OD615), pilot counter-assay for S. cerevisiae lifespan shortening project, permissive growth control (AID 705); conditions: OD615, 24 h, at 10 µM, stronger effect = higher value
Procedure, shortened: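 System: engineered DeaD yeast; Medium: permissive raffinose/galactose medium; Compound dosing: 10 µM single dose, 0.25% DMSO; Incubation: 4 h cell pre-growth, 24 h exposure at 30 °C; Technique: OD at 615 nm; Evaluation: growth inhibition from lowered OD615 after 24 h.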

[2] = S. cerevisiae growth inhibition in restrictive medium, OD615, pilot screen, restrictive growth control, yeast lifespan reduction project (AID 706;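 active = growth inhibition above a set limit, 3 SD over mean compound inhibition, in both replicates, cut at about 43% in these data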;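 note: modified DeaD lifespan yeast strain shifted to restrictive glucose medium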); conditions: OD615, 48 h, at 10 µM, stronger effect = higher value
Procedure, shortened: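 Material: modified S. cerevisiae; buffer or medium: CSMM-D glucose medium; doses: one concentration, 10 µM final, 0.25% DMSO; incubation: 48 h compound exposure at 30 °C; detection: optical density at 615 nm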

[3] = doxorubicin toxicity protection in MRP-1 cells – H69AR cells, CellTiter-Glo, duplicate, MRP-1 activator project, pilot screen (AID 807;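 active = viability increase at or above a cutoff of the median across tested compounds plus 3 SD, cut at about 8.5% in these data, passing the limit was not always enough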;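 note: compound pretreatment 18-22 h then 72 h combined with doxorubicin; 0% = doxorubicin alone and 100% = vehicle without doxorubicin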); conditions: H69AR viability with doxorubicin, CellTiter-Glo luminescence; at 10 µM; stronger effect = higher value
[4] = viability of HCT116 without oncogenic beta-catenin – human colon tumor cells, pilot screen (AID 823;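 active = cell viability at or below a set limit in both duplicate runs, the limit being the all-compound median minus 4 SD, cut at about 23% in these data, passing the limit was not always enough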;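 note: 0% = wells killed by 20 µM Hyamine and 100% = untreated DMSO cell wells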); conditions: HCT116 beta-catenin knockout viability, CellTiter-Glo, 60 h; at 10 µM; stronger effect = lower value
[5] = viability of PTEN-null HCT116 cells – cell-based, HCT116 clonal line, CellTiter-Glo, pilot screen (AID 824;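 active = viability at or below 27.92% in each of two runs, the all-compound median minus 4 SD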;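 note: 0% = 20 µM Hyamine control and 100% = vehicle cell control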); conditions: HCT116 PTEN-deleted viability, 60 h, at 10 µM, stronger effect = lower value
[6] = RAM pathway blockade in budding yeast – dse1pr::URA3 reporter, 5-FOA selection, pilot screen (AID 869;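 active = inhibition over a set limit, the all-compound mean plus 3 SD, in both replicate runs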;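 note: 0% = DMSO wells with no growth and 100% = 10 µM 1-NA-PP1 with full growth; RAM network block rescues cells from 5-FOA so hits raise OD615 growth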); conditions: S. cerevisiae dse1pr::URA3 5-FOA growth, OD615, 2 d; at 10 µM; stronger effect = higher value; strain carries analog-sensitive mutant Cbk1 kinase
[7] = RAM signaling pathway blockade in yeast – S. cerevisiae, Pdr1DBD-CYC8 efflux-inhibited sensitized strain, primary screen (AID 1298;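 active = RAM network inhibition above 8.4% in each of two replicates, 3 SD over the compound average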;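 note: 0% = DMSO untreated cells without growth and 100% = 10 µM 1-NA-PP1 full growth; higher means more yeast growth rescued from 5-FOA killing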); conditions: S. cerevisiae cbk1-as DSE1-URA3 strain, 5-FOA growth OD615, 2 d; at 50 µM; stronger effect = higher value

Structure (SMILES)	growth inhibition [1] [%]	growth inhibition [2]	viability increase [3] [%]	viability [4]	viability [5]	inhibition [6] [%]	RAM network inhibition [7] [%]
Cc1ccc(Nc2cc(C)nc3nc(C)nn23)cc1	-3.6	-11.9%	-3.16	97.4%	95.7%	2.35	3.26
Cc1ccc2c(c1)c1c(n2CC(O)Cn2c(C)nc3ccccc32)C(=O)CCC1 (centres undefined)	-7.12	-1.9%	-0.7	59.2%	62.2%	2.33	7.19
O=C(c1cc(-c2ccc(O)cc2)on1)N1CCc2ccccc2C1	-16.4	15.6%	-4.4	93%	91.1%	0.875	-2.87
CCOC(=O)Nc1cc(C)c(Cl)cc1OC	-8.55	-0.98%	-2.98	84.5%	75.7%	2.17	5.3
Cn1c(CSc2nc3ccc(Br)cc3[nH]2)nc2ccccc21	-3.63	12.1%	1.66	90.8%	85.2%	1.4	9.55
COc1cccc(NC(=O)CSc2ncnc3c2oc2ccccc23)c1	-12.8	6.07%	-2.19	94.2%	87.3%	2.46	4.42
Nc1cc(-c2cccc(F)c2)nn1S(=O)(=O)c1cccc2nsnc12	-5.94	-7.52%	-2.16	68.5%	65.7%	2.71	0.98
CCc1cccc(C)c1NC(=O)C1CCCO1 (centres undefined)	-5.15	-1.12%	-3.29	87.3%	88.1%	0.695	3.57
Cc1ccc(NC2=CC(=O)CC(c3ccco3)C2)c(N)c1 (centres undefined)	-4.58	5.45%	-4.41	81.2%	86.5%	0.07	2.43
COc1ccc(C(=O)NCCSCc2ccco2)cc1OC	-9.5	5.73%	-4.86	98.2%	95.6%	1	5.47
C=C(C)CC1N(c2cccc(OC)c2)C(=O)C2C(C(=O)O)C3C=CC21O3 (centres undefined)	-5.17	4.84%	-1.04	103%	95.3%	-0.415	5.36
CC1CCCCN1CCNC(=O)c1cnn2ccccc12 (centres undefined)	-12.7	-9.32%	-1.7	101%	91.6%	2.58	0.01
O=C(c1cc(-c2cccs2)on1)N1CCCc2ccccc21	-2.66	-4.53%	-3.09	103%	103%	2.58	-0.52
CC1CC(C)CN(CCCNC(=O)Cn2ncc3c(=O)oc4ccccc4c32)C1 (centres undefined)	-0.3	0.08%	-1.86	99%	101%	3.87	5
CCOc1ccc(C2CC(c3ccc(OC)c(OC)c3)n3nc(N)nc3N2)cc1 (centres undefined)	2.68	5.4%	0.31	101%	92.7%	2.06	5.15
CC(=O)C1C(c2ccc(O)cc2)NC(=O)NC1(O)C(F)(F)F (centres undefined)	-15.9	-25.1%	-1.41	102%	98.7%	2.78	4.56
O=C(c1ccccc1Cl)N1CCC(c2nc3c(nnn3Cc3ccco3)c(=O)[nH]2)CC1	-6.62	-11.1%	-4.32	92.5%	87.3%	0.69	3.74
Cc1ccc(C)c(-n2nnnc2SCC(=O)Nc2cccc(-c3nnc4n3CCCCC4)c2)c1	12.3	54.4% (active)	-0.74	97.7%	90.9%	1.77	6.57
Cc1ccc(C2CC(c3ccccc3C)n3nc(N)nc3N2)cc1 (centres undefined)	0.605	-2.86%	-0.57	84.6%	83%	0.77	4.75

Structure (SMILES)	growth inhibition [1] [%]	growth inhibition [2]	viability increase [3] [%]	viability [4]	viability [5]	inhibition [6] [%]	RAM network inhibition [7] [%]
O=C(NC1CC1)c1ccc(CS(=O)(=O)c2c(Cl)cccc2Cl)o1	3.79	-6.65%	-2.96	105%	97.4%	0.475	4.31
O=C(Cn1cnc2c(nnn2-c2ccccc2)c1=O)NCCc1ccccc1	-0.435	-10.4%	-1.04	105%	100%	0.75	3.12
CC(C)CN(CC(C)C)c1nnc(N)s1	3.15	2.1%	1.25	103%	99.5%	0.56	1.13
COC(=O)C1=C(C)N(C)C(C)=C(C(=O)OC)C1c1ccsc1	-6.88	-6.81%	-2.96	91.4%	87.8%	1.99	2.51
CCOc1ccc(N(CC(=O)Nc2ccc(OC)cc2)S(=O)(=O)c2c(C)noc2C)cc1	-8.01	-2.61%	-3.3	83.5%	73.9%	3.53	4.12
O=C(O)CC12CSc3[nH]c(=O)sc3C1c1ccccc1OC2=O (centres undefined)	3.48	-0.005%	-2.73	101%	95%	1.14	-0.11
Cc1nnc(SCc2ccc(Cl)cc2Cl)[nH]c1=O	-11.1	1.19%	0.05	104%	99.1%	0.42	4.49
O=C(Cc1ccc2c(c1)OCCO2)c1c(O)cc(O)cc1O	-12.3	-4.45%	-1.79	96.1%	94%	3.34	6.58
COc1cccc(CNC(=O)C2CCN(S(=O)(=O)c3cccc4cccnc34)CC2)c1	-10.5	-2.92%	-1.45	100%	97.5%	2.88	3.03
CCCCCOC(=O)c1[nH]c2c(c1C)C(=O)CC(c1ccco1)C2 (centres undefined)	-15	-3.28%	-5.25	14.5% (active)	16.3% (active)	0.18	-0.31
CCC(=O)Nc1cccc(-c2nnc(SCC(=O)c3ccccc3)n2C)c1	0.325	45.9% (active)	-1.76	91.7%	92.6%	0	4.95
CCOC(=O)c1cn(-c2ccccc2)nc1-c1cccnc1	-13.6	-8.75%	-3.34	106%	93.5%	1.63	7.28
CCCS(=O)(=O)NCc1cn2c(C)csc2n1	-0.385	17.2%	-2.28	102%	92.6%	2.58	5.52
COc1cccc(NC(=O)Nc2nnc(N3CCCCC3C)s2)c1 (centres undefined)	-2.52	-11.5%	-4.53	88.8%	97.8%	1.83	4.22
COc1cccc(-c2nc(CS(=O)CC(=O)O)c(C)o2)c1 (centres undefined)	-1.73	2.52%	-0.27	99.9%	99.5%	1.31	4.89
NC(=O)c1ccsc1NC(=O)c1cccs1	-5	-5.65%	-2.23	104%	92.8%	1.59	0.37
COc1ccc(N(CC(=O)NCc2ccc3c(c2)OCO3)S(=O)(=O)c2c(C)nn(C)c2C)cc1	-12.2	-3.47%	-2.86	101%	101%	0.12	2.04
CC(C)C(NC(=O)C12CC3CC(CC(C3)C1)C2)C(=O)NC1=NCCS1 (centres undefined)	-6.21	7.3%	-3.97	88%	89.2%	2.41	4.34
